In test [1] the test system is Mus musculus. Kind of test: % T/C(is ratio of median survival time in the group receiving the optimal dose to median survival time in the vehicle control group X 100.) is measured in B16 melanoma cells at the dose of 50 ng/kg on the days 1 and 3(experiment 2). Type of test: functional. A digest of the protocol:
(§1)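 B6D2F1 mice bearing intraperitoneally implanted B16 melanoma (method adapted from earlier work); test agent given iv on days 1 and 3, optimal total dose reported in ng/kg. %T/C = median survival time of the optimal-dose group divided by median survival time of the vehicle control group × 100. Values are individual results from two separate experiments.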

For test [2], the system named is Mus musculus. In words: % T/C(is ratio of median survival time in the group receiving the optimal dose to median survival time in the vehicle control group X 100.) is measured in B16 melanoma cells at the dose of 50 ng/kg on the days 1 and 3(experiment 1). Type of test: functional. A digest of the protocol:
as §1

The subject of the next test is B16. In words: Concentration inducing 20% mitotic index for mitotic block in murine B16 melanoma cells. Type of test: functional, Mus musculus. A digest of the protocol:
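B16 melanoma cells were treated in culture, and mitotic index was measured by a method adapted from earlier work. The value is the drug concentration giving a 20% mitotic index.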

The test system of the next test is A2780. In words: Concentration of compound to inhibit the growth of human A2780 ovarian carcinoma cells(in vitro). Type of test: functional, cell-based.
The subject of test [3] is Mus musculus. Kind of test: % T/C was measured in B6D2F1 mice bearing ip-implanted B16 melanoma cells at the dose of 100n g/kg on the days 1 and 3. Type of test: functional. Summed up: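 B6D2F1 mice bearing intraperitoneally implanted B16 melanoma received compound iv on days 1 and 3, with the total dose stated. %T/C = median survival time at the optimal dose ÷ median survival time of vehicle-treated controls × 100. The method was adapted from earlier work.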

pIC50: −log10 of the molar value.

For orientation: T/C means the ratio of treated to control. One may read the pIC50 as the negative decadic logarithm of the IC50, by convention in mol/L. Read a high pIC50 as a small IC50. For `CC(=O)O[C@H]1C(=O)[C@]2(C)C=CC3OC[C@@]3(OC(C)=O)C2[C@H](OC(=O)c2ccccc2)[C@]2(O)CC(OC(=O)[C@H](O)[C@@H](NC(=O)OC(C)(C)C)c3ccccc3)=C(C)C1C2(C)C` (some centres undefined), the T/C in the test with Mus musculus [1] and with Mus musculus [2] was 181% each time. Further, the “Concentration giving 20% mitotic index” value with B16 was found to be 10 nM. In addition, the pIC50 in the test on A2780 is 8.92.
As to `CC(=O)O[C@@]12COC1C[C@@H]1C[C@@]13C(=O)[C@H](O)C1C(C)=C(OC(=O)[C@H](O)[C@@H](NC(=O)OC(C)(C)C)c4ccccc4)C[C@@](O)([C@@H](OC(=O)c4ccccc4)C23)C1(C)C` (some centres undefined), the T/C came out at 210% in the test on Mus musculus [1] and 184% with Mus musculus [2]. Further, in the test with B16, the “Concentration giving 20% mitotic index” value amounted to 7 nM. Moreover, in the test on A2780, the pIC50 is 8.72.
On to `CC(=O)O[C@H]1C(=O)[C@]2(C)C=CC3OC[C@@]3(OC(C)=O)C2[C@H](OC(=O)c2ccccc2)[C@]2(O)CC(OC(=O)[C@H](O)[C@@H](NC(=O)NC(C)(C)C)c3ccccc3)=C(C)C1C2(C)C` (some centres undefined), for which the T/C came to 241% with Mus musculus [1] and 232% in the test with Mus musculus [2]. Besides, the “Concentration giving 20% mitotic index” value in the test with B16 is 10 nM. In addition, the negative logarithm of the IC50 (pIC50) in the test on A2780 is 9.30.
With `CC(=O)O[C@H]1C(=O)[C@]23C[C@H]2CC2OC[C@@]2(OC(C)=O)C3[C@H](OC(=O)c2ccccc2)[C@]2(O)CC(OC(=O)[C@H](O)[C@@H](NC(=O)NC(C)(C)C)c3ccccc3)=C(C)C1C2(C)C` (some centres undefined), the results for the T/C in the test with Mus musculus [1] and in the test with Mus musculus [2] were 225% and 213%, respectively. In addition, the “Concentration giving 20% mitotic index” value in the test on B16 was determined as 10 nM. Also, in the test with A2780, the pIC50 is 9.22.
Take `CC(=O)O[C@@]12CO[C@@H]1C[C@H](O)[C@@]1(C)C(=O)[C@H](O)C3=C(C)[C@@H](OC(=O)[C@H](O)[C@@H](NC(=O)OC(C)(C)C)c4ccccc4)C[C@@](O)([C@@H](OC(=O)c4ccccc4)[C@H]21)C3(C)C.O.O.O` [DOCETAXEL]: in the test on B16, the “Concentration giving 20% mitotic index” value is given as 15 nM. The compound also gave a pIC50 with A2780 of 8.74. The compound also displayed a T/C in the test with Mus musculus [3] of 177%.

Values taken from ChEMBL document CHEMBL1130131, “12,13-isotaxanes: synthesis of new potent analogs and X-ray crystallographic confirmation of structure” (J Med Chem, 1997).
